Data on 41 compounds can be found in ChEMBL document CHEMBL1124065, “Development of a new physicochemical model for brain penetration and its application to the design of centrally acting H2 receptor histamine antagonists” (J Med Chem, 1988).

Data set [1] is described as follows: Log of (Cbrain/Cblood) in rats. To be noted: rat.
A short description of data set [2]: Log (Cbrain/Cblood) in rats. To be noted: rat.
The target of data set [3] is Histamine H2 receptor (Cavia porcellus) (UniProt P47747). Description: In vitro Histamine H2 receptor antagonist activity in the histamine-stimulated guinea pig right atrium. It counts as functional, tissue-based. To be noted: Cardiac atrium.
Sequence of Histamine H2 receptor (Cavia porcellus) (P47747 whole entry): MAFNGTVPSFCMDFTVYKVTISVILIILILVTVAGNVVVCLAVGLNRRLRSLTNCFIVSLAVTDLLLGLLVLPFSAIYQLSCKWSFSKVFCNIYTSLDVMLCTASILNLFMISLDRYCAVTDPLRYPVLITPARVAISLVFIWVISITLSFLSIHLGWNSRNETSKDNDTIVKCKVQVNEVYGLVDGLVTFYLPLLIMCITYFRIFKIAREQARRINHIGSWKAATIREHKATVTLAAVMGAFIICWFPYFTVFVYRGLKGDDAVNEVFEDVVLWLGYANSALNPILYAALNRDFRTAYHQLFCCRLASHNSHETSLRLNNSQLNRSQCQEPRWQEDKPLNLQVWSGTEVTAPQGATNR
The nature of data set [4]: Change in logarithm of partition coefficient of the compound. It counts as physicochemical. To be noted: octanol/water. The essentials: (§1)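 Shake-flask partitioning at 37 °C in 1-octanol/water and cyclohexane/water, with buffer salts setting aqueous pH. Aqueous-phase compound concentration was read spectrophotometrically before and after partitioning. Neutral-form log P was calculated from eq 1 using the measured log P at a stated pH and the pKa. Values are means of ≥2 determinations. Δlog P = log P(octanol) − log P(cyclohexane).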

Data set [5] in a line: Partition coefficient (Log Pn, neutral form, cyclohexane/water). In kind it is ADME. The essentials: as §1
Data set [6] can be described thus: (§2) Logarithm of partition coefficient of the neutral form of compound given for octanol/water solvent system. In kind it is physicochemical. In a few lines:
(§3)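 Shake-flask partitioning at 37 °C in 1-octanol/water and cyclohexane/water, with buffer salts setting aqueous pH. Aqueous-phase compound concentration was read spectrophotometrically before and after partitioning. Neutral-form log P was calculated from eq 1 using the measured log P at a stated pH and the pKa.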

Data set [7] can be described thus: Logarithm of partition coefficient of the neutral form of compound given for […]/water solvent system. It counts as physicochemical. To be noted: octanol/water.
The nature of data set [8]: Delta logPoct-cyc. It counts as ADME. To be noted: octanol/water. In a few lines: as §3
A short description of data set [9]: as §2. In kind it is physicochemical. In a few lines: as §1
The source holds these as a separate data set.

The Kp is tissue or fluid exposure divided by exposure in the circulation. `CC(=O)Nc1cccc(-c2csc(N=C(N)N)n2)c1`: the partition ratio (Kp) was 0.018 in [1] (in vivo) and 0.0269 in [2] (in vivo). For the same compound, the -Log KB in data set [3] is 7.36.

Take `CC(NCCCOc1cccc(CN2CCCCC2)c1)=C(C#N)C#N`: the -Log KB in [3] was less than 4.9.

On to `C/N=C(\NC#N)Nc1cccc(-c2csc(N=C(N)N)n2)c1`, for which, in [4], the “delta Log P” value was determined as 4.26. The Kp in data set [1] (brain and blood) was 0.0293; in [2] (brain and blood), 0.0288. Further, in data set [5], the “Log Pn” value is -2.66. This compound showed a -Log KB in [3] of 7.84.

A word on the logP: it is the decadic logarithm of the partition coefficient of the neutral form, usually between octanol and water. Low values mean lower lipophilicity, high ones higher lipophilicity. On to `NC(N)=Nc1nc(-c2ccccc2)cs1`, for which, in data set [4], the “delta Log P” value was found to be 3.92. The Kp in data set [1] (brain and blood) is 0.66; in data set [2] (brain and blood), 0.661. Also, in data set [5], the “Log Pn” value is -1.28. Further, the log partition coefficient (logP) in data set [6] came to 2.64.

Regarding `CN(C)Cc1ccc(-c2cccc(Nc3[nH]ccc3[N+](=O)[O-])c2)o1`, in data set [4], the “delta Log P” value turned out to be 2.88. For the same compound, the Kp in [1] (brain and blood) was 0.545; in data set [2] (brain and blood) it was 0.537. Besides, the “Log Pn” value in data set [5] amounted to 0.22. This compound showed a -Log KB in data set [3] of 6.02. Moreover, the logP in data set [6] was 3.1.

Take `Cc1ccc(Cc2c[nH]c(NCCSCc3ccc(CN(C)C)o3)nc2=O)cn1` [LUPITIDINE]: the “delta Log P” value in data set [4] is recorded as 3.81. The Kp in data set [1] (brain and blood) is 0.0884; in data set [2] (brain and blood) it was 0.0871. For the same compound, the “Log Pn” value is -1.48 in data set [5] and 2.64 in data set [7]. In addition, in data set [3], the -Log KB came out at 7.91. The compound further yielded a log partition coefficient (logP) in [6] of 2.33.

For the compound `CN(C)Cc1ccc(-c2ccc(Nc3[nH]ccc3[N+](=O)[O-])cc2)o1`, in data set [3], the -Log KB was less than 4.3.

Turning to `CN(C)c1cc(-c2n[nH]c(N)n2)ccn1`, the Kp in data set [2] (brain and blood) was 0.0676. In data set [3], this compound yielded a -Log KB of 5.59.

Consider `O=C(NCCCOc1cccc(CN2CCCCC2)c1)c1ccccc1`, for which the “delta Log P” value in [4] worked out at 1.79. Also, the Kp in data set [1] (in vivo) is 0.58; in data set [2] (in vivo) it was 0.575. For the same compound, the “Log Pn” value in [5] came out at 2.18. The -Log KB in data set [3] stood at 7.79. The same compound had a logP in data set [6] of 3.97.

Regarding `c1cc(CN2CCCCC2)cc(OCCCNc2nc3ccccc3s2)c1` [ZOLANTIDINE], the “delta Log P” value in data set [4] turned out to be 1.69. The same compound showed a Kp in data set [1] (in vivo) of 1.38. Moreover, in data set [5], the “Log Pn” value came out at 3.72. In data set [3], the -Log KB stood at 7.46.

In turn, `O=S(=O)(NCCCOc1cccc(CN2CCCCC2)c1)c1ccccc1` yielded a -Log KB in [3] of less than 4.8.

`CN(C)Cc1ccc(-c2cccc(CNc3[nH]ccc3[N+](=O)[O-])c2)o1`: in [3], the -Log KB is less than 3.8.

In the case of `CN(C)Cc1ccc(CSCCNc2[nH]cc(Cc3ccccc3)c2[N+](=O)[O-])o1`, the “delta Log P” value in data set [4] is listed as 2.54. Also, the partition ratio (Kp) in data set [1] (in vivo) was 0.184; in data set [2] (in vivo), 0.186. Also, the “Log Pn” value in data set [5] is recorded as 1.11. The same compound displayed a -Log KB in data set [3] of 7.35. For the same compound, the logP in data set [6] was 3.65.

In [1] (in vivo), `O=[N+]([O-])c1cc[nH]c1NCCSCc1ccccn1` came in with a Kp of 0.18. Also, the -Log KB in data set [3] stood at 6.7.

With `OCCCOc1cccc(CN2CCCCC2)c1`, the “Log Pn” value in [5] is reported as 1.31. Further, the logP in [6] is 2.78.

As for `c1cc(CN2CCCCC2)cc(OCCCNc2nc3ccccc3o2)c1`, the Kp in data set [1] (in vivo) amounted to 1.42. The compound further displayed a -Log KB in data set [3] of 7.19.

In the case of `N=C(N)Nc1nc(-c2cccc(N)c2)cs1`, the “delta Log P” value in data set [4] was determined as 4.6. Moreover, the Kp in data set [1] (brain and blood) was 0.0705; in data set [2] (brain and blood) it was 0.0708. Further, the “Log Pn” value in data set [5] is listed as -3.19. In [3], this compound gave a -Log KB of 7.33. The compound further gave a logP in [6] of 1.41.

Regarding `CN(C)Cc1ccc(CSCCNc2ncc(Cc3ccc4ccccc4c3)c(O)n2)o1`, in data set [8], the “delta logP” value was 4.1. In data set [6], this compound returned a logP of 4.57.

Consider `c1cc(CN2CCCCC2)cc(OCCCNc2nccs2)c1`, for which the concentration ratio (Kp) in data set [1] (in vivo) was 1.98; in data set [2] (in vivo), 2.75. The same compound showed a -Log KB in [3] of 7.41.

For `FC(F)(F)CNCCCOc1cccc(CN2CCCCC2)c1`, the -Log KB in data set [3] is less than 4.3.

For `CN/C(=C\[N+](=O)[O-])NCCSCc1ccc(CN(C)C)o1` [RANITIDINE], the Kp in [1] (in vivo) was 0.0586; in data set [2] (in vivo), 0.0589. In addition, the “Log Pn” value in data set [5] is listed as less than -3. This compound gave a -Log KB in [3] of 7.05. In addition, in data set [6], the log partition coefficient (logP) amounted to 0.27.

Turning to `COc1ccc(CN(CCN(C)C)c2ccccn2)cc1` [PYRILAMINE], in [8], the “delta logP” value is 0.71. For the same compound, in [6], the logP worked out at 3.3.

Consider `O=[N+]([O-])c1c(Cc2ccccc2)c[nH]c1NCCSCc1ccccn1`, for which the partition ratio (Kp) was 0.724 in data set [1] (brain and blood); 0.759 in data set [2] (brain and blood). In data set [3], the -Log KB was 6.97.

`Cc1csc(N=C(N)N)n1`: the “delta Log P” value in [4] came to 4.03. Moreover, the Kp in data set [1] (in vivo) is 0.873; in data set [2] (in vivo), 0.912. For the same compound, the “Log Pn” value in [5] was -2.79. The compound further came in with a -Log KB in data set [3] of 6.27.

In the case of `NCCCOc1cccc(CN2CCCCC2)c1`, the -Log KB in [3] amounted to 5.19.

The compound `Cc1[nH]cnc1CSCCNc1[nH]ccc1[N+](=O)[O-]` displayed a -Log KB in [3] of 7.31. For the same compound, the lipophilicity (logP) in [6] is 1.04.

For the compound `O=[N+]([O-])c1cc[nH]c1NCCSCc1nccc2ccccc12`, the “delta Log P” value in data set [4] stood at 3.46. For the same compound, the “Log Pn” value in data set [5] is -0.67. Besides, in data set [3], the -Log KB was determined as 6.84. Further, the logP in data set [6] turned out to be 2.79.

As to `CC/N=C(\NC#N)NCCSCc1ncccc1Br`, the concentration ratio (Kp) in data set [1] (in vivo) is 0.00753; in [2] (in vivo) it was 0.00708. The -Log KB in data set [3] stood at 6.5. Moreover, in data set [6], the logP stood at 1.98.

`N=C(N)Nc1nc(-c2ccccc2)cs1` displayed a -Log KB in data set [3] of 5.93.

As to `c1ccc(NCCCOc2cccc(CN3CCCCC3)c2)nc1`, in data set [4], the “delta Log P” value amounted to 1.06. Besides, the values for the concentration ratio (Kp) in data set [1] (in vivo) and in [2] (in vivo) were 4.85 and 4.9, respectively. Besides, the “Log Pn” value in data set [5] was determined as 3.23. For the same compound, in data set [3], the -Log KB was determined as 6.09. In data set [6], this compound came in with a lipophilicity (logP) of 4.29.

Compound `c1cc(CN2CCCCC2)cc(OCCCNc2ccc3ccccc3n2)c1` gave a -Log KB in data set [3] of 6.21.

The compound `CS(=O)(=O)NCCCOc1cccc(CN2CCCCC2)c1` came in with a -Log KB in data set [3] of 4.67.

With `Clc1cccc(Cl)c1N=C1NCCN1` [CLONIDINE], in data set [8], the “delta logP” value is 2.44.

As for `O=[N+]([O-])c1cc[nH]c1NCCSCc1ncccc1Br`, the “delta Log P” value in data set [4] is 3.09. Moreover, the Kp in data set [1] (brain and blood) is 0.214; in [2] (brain and blood), 0.214. In data set [5], the “Log Pn” value is -1.34. This compound gave a -Log KB in data set [3] of 7.24. This compound also had a logP in data set [6] of 1.75.

Consider `CNC(=NCCSCc1csc(N=C(N)N)n1)NC#N` [TIOTIDINE], for which the log partition coefficient (logP) in data set [6] turned out to be 0.6.

With `c1ccc(NCCCOc2cccc(CN3CCCCC3)c2)cc1`, the -Log KB in [3] is 5.7.

`CN(C)Cc1ccnc(-c2cccc(Nc3[nH]ccc3[N+](=O)[O-])c2)c1`: the partition ratio (Kp) was 0.454 in data set [1] (in vivo) and 0.525 in data set [2] (in vivo). The same compound had a -Log KB in data set [3] of 6.6.

`CN(C)c1cccc(-c2csc(NC(=N)N)n2)c1` showed a -Log KB in data set [3] of less than 3.8.

As to `COc1cccnc1CCCCNc1ncc(Cc2ccc(C)nc2)c(=O)[nH]1` [ICOTIDINE], the “delta logP” value in data set [8] worked out at 5.18. The compound also returned a logP in [9] of 2.58.

On to `CN(C)Cc1ccc(CSCCNc2[nH]ccc2[N+](=O)[O-])o1`, for which, in data set [4], the “delta Log P” value worked out at 3.12. In addition, the Kp in data set [1] (brain and blood) is 0.0652; in [2] (brain and blood) it was 0.0759. Also, the “Log Pn” value in [5] is given as -1.48. In [3], this compound displayed a -Log KB of 6.63. Moreover, in data set [6], the lipophilicity (logP) is 1.64.

For `CC(=O)NCCCOc1cccc(CN2CCCCC2)c1`, the “delta Log P” value in data set [4] amounted to 1.93. The figures for the partition ratio (Kp) in [1] (in vivo) and in data set [2] (in vivo) were 0.346 and 0.347, respectively. Also, the “Log Pn” value in data set [5] amounted to 0.22. Further, the -Log KB in [3] stood at 7.79. This compound displayed a logP in [6] of 2.15.
